Like-named read-outs stand apart in the source and are kept apart here. Marks after values point to notes of the source that are not given here.
Legend:
Cell viability = type: cell-based, human; conditions: human; for CC50: U937 cells; for CC50 at 48 h: uninfected U937 cells
How it was run: (§1)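 Uninfected U937 cells, 40,000/well (1 × 10^6 cells/mL) in RPMI 1640 + 10% FBS, were incubated with serially diluted test compound in 384-well plates for 48 h at 37 ℃/5% CO2. After the plates were spun at 500 ×g for 3 min, supernatant was replaced with medium containing 20% MTS reagent for 1 h at 37 ℃. OD490 was read against reference OD630, and CC50 was derived.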

[1] = tested on: A/PuertoRico/8/1934 (H1N1) influenza virus; test: microbe, parasite or virus in culture; type: cell-based, influenza virus A/PuertoRico/8/1934 (H1N1)
CCL2 = test: cells; type: cell-based, human; conditions: for IC50: Homo sapiens
CXCL10 = test: cells; type: cell-based, human; conditions: for IC50: Homo sapiens, U-937, read-out: IC50 CXCL10
[2] = tested on: lethal influenza virus infection; conditions: mouse, cited from earlier work
U937 cells = test: Cell viability; type: cell-based, human; conditions: 50% cytotoxic concentration, MTS assay, U937 cells; validation panel (Table 2)
How it was run: as §1

[3] = Influenza A virus, H1N1, U-937, read-out: IC50 NA

Structure (SMILES) | CC50 (Cell viability) | In vivo: the protective effect of mice from lethal influenza infection [2] | CC50 at 48 h (Cell viability) | IC50 NA [1] | IC50 CCL2 (CCL2) | IC50 CXCL10 (CXCL10) | reported effect on survival rate of influenza-infected mice ([2]; in vivo) | also measured
CC[C@@H]1/C=C(\C)C[C@H](C)C[C@H](OC)[C@H]2O[C@@](O)(C(=O)C(=O)N3CCCC[C@H]3C(=O)O[C@H](/C(C)=C/[C@@H]3CC[C@@H](O)[C@H](OC)C3)[C@H](C)[C@@H](O)CC1=O)[C@H](C)C[C@@H]2OC [Ascomycin, ascomycin] | 62 µM | + |  |  |  |  |  | antiviral effect in the U937 cell model (result in words) [1]: antiviral effects; IC50 [1, 3]: 21.3 µM; IC50 (CCL2; U-937, read-out: IC50 CCL2): 8.1 µM; IC50 (CXCL10): 9.9 µM
Cc1nc(Nc2ncc(C(=O)Nc3c(C)cccc3Cl)s2)cc(N2CCN(CCO)CC2)n1 [Dasatinib] |  |  | > 90 µM |  |  |  |  | 
Cc1ccc(-c2ncc(Cl)cc2-c2ccc(S(C)(=O)=O)cc2)cn1 [Etoricoxib, etoricoxib] | > 50 µM | ±^j |  | – (key: –: lower than 50% inhibition or not effective) | – (key: –: lower than 50% inhibition or not effective) | – (key: –: lower than 50% inhibition or not effective) | no improvement on the survival rate | effect on the production of CCL2 in U937 cell model (result in words) (CCL2): no inhibitory effect; effect on the production of CXCL10 in U937 cell model (result in words) (CXCL10): no inhibitory effect
CC(C)n1c(/C=C/C(O)CC(O)CC(=O)O)c(-c2ccc(F)cc2)c2ccccc21 (stereo not shown) [Fluvastatin] |  |  | > 90 µM |  |  |  |  | 
C=CC(=O)N1CCC[C@@H](n2nc(-c3ccc(Oc4ccccc4)cc3)c3c(N)ncnc32)C1 [Ibrutinib, ibrutinib] | 26.5 µM | +^i |  | –^h (key: –: lower than 50% inhibition or not effective) |  |  | improve the survival rate and pathology | IC50 (CCL2; U-937, read-out: IC50 CCL2): 0.62 µM; IC50 (CXCL10): 0.96 µM; reported protection of mice from lethal influenza infection ([2]; in vivo): protect mice from lethal influenza infection
CC(C)Cc1ccc(C(C)C(=O)O)cc1 (stereo not shown) [Ibuprofen, ibuprofen] | > 50 µM |  |  | – (key: –: lower than 50% inhibition or not effective) | – (key: –: lower than 50% inhibition or not effective) | – (key: –: lower than 50% inhibition or not effective) |  | effect on the production of CCL2 in U937 cell model (result in words) (CCL2): no inhibitory effect; effect on the production of CXCL10 in U937 cell model (result in words) (CXCL10): no inhibitory effect
C[C@H]1COc2c(N3CCN(C)CC3)c(F)cc3c(=O)c(C(=O)O)cn1c23 [Levofloxacin] |  |  | > 90 µM |  |  |  |  | IC50 (CCL2; U-937, 48 h, read-out: IC50 CCL2): ≤ 10 µM; reported survival rate in mice infected with the H1N1 PR8 virus ([2]; in vivo): increased the survival rate
CCOC(=O)C1=C[C@@H](OC(CC)CC)[C@H](NC(C)=O)[C@@H](N)C1 [Oseltamivir] |  | + |  |  | – (key: –: lower than 50% inhibition or not effective) | – (key: –: lower than 50% inhibition or not effective) |  | CC50 (U937 cells): > 100 µM; antiviral effect in the U937 cell model (result in words) [1]: antiviral effects; IC50 ([1]; read-out: IC50 NA): 0.58 µM
CC(C)Oc1ccc(-c2nc(-c3cccc4c3CC[C@@H]4NCCO)no2)cc1C#N [Ozanimod, ozanimod] | 26 µM | + |  | – (key: –: lower than 50% inhibition or not effective) |  |  | improve the survival rate and pathology | IC50 (CCL2; U-937, read-out: IC50 CCL2): 7.7 µM; IC50 (CXCL10): 10.7 µM
O=C(O)C[C@H](O)C[C@H](O)/C=C/c1c(C2CC2)nc2ccccc2c1-c1ccc(F)cc1 [Pitavastatin] |  |  | > 90 µM |  |  |  |  | 
CNCCCC1c2ccccc2C=Cc2ccccc21 [Protriptyline] |  |  | > 90 µM |  |  |  |  | 
NC(=O)c1ncn([C@@H]2O[C@H](CO)[C@@H](O)[C@H]2O)n1 [Ribavirin] | > 160 µM |  |  |  | – (key: –: lower than 50% inhibition or not effective) | – (key: –: lower than 50% inhibition or not effective) |  | antiviral effect in the U937 cell model (result in words) [1]: antiviral effects; IC50 [1, 3]: 26.2 µM
CN(CCOc1ccc(CC2SC(=O)NC2=O)cc1)c1ccccn1 (stereo not shown) [Rosiglitazone, rosiglitazone] | > 100 µM | + |  | – (key: –: lower than 50% inhibition or not effective) | – (key: –: lower than 50% inhibition or not effective) | – (key: –: lower than 50% inhibition or not effective) | improve the survival rate and pathology | 
CCC(C)(C)C(=O)O[C@H]1C[C@@H](C)C=C2C=C[C@H](C)[C@H](CC[C@@H]3C[C@@H](O)CC(=O)O3)[C@H]21 [Simvastatin] |  |  | 66.8 µM |  |  |  |  | 
CCOC(=O)N[C@@H]1CC[C@@H]2[C@@H](C1)C[C@H]1C(=O)O[C@H](C)[C@H]1[C@H]2/C=C/c1ccc(-c2cccc(F)c2)cn1 [Vorapaxar, vorapaxar] | > 80 µM | + |  | – (key: –: lower than 50% inhibition or not effective) |  |  | improve the survival rate and pathology | IC50 (CCL2; U-937, read-out: IC50 CCL2): 5.2 µM; IC50 (CXCL10): 13.3 µM

From PMC6889097 (Virologica Sinica, 2019)
